# Experimental data gathered from unrelated publications.
# Lines come from different studies, so protocols differ.
# Read-out: enzyme activity
# Action: inhibitor
# PFF0160c: Dihydroorotate dehydrogenase (quinone), mitochondrial (PFF0160c, Plasmodium falciparum, UniProt Q08210)
# PFF0160c E182D: Dihydroorotate dehydrogenase (quinone), mitochondrial (PFF0160c, Plasmodium falciparum, UniProt Q08210, E182D)
SMILES,target,test,IC50
Cc1c(Cc2ccc(C(F)(F)F)nc2)c[nH]c1C(=O)N[C@@H](C)CO,PFF0160c,absorbance,2.7 µM
Cc1nc(Nc2ccc(C(F)(F)F)cc2)c2c(C(F)(F)F)noc2n1,PFF0160c,absorbance,0.033 µM
Cc1[nH]c(C(=O)NC(C)c2cnn(C)c2)c(C)c1Cc1ccc(C(F)(F)F)nc1 (stereo not shown),PFF0160c,absorbance,> 30 µM
Cc1nc(NC2Cc3cc(F)c(F)cc3C2)c2c(C)noc2n1,PFF0160c,absorbance,0.048 µM
CCN(CC)CC#Cc1ccc2[nH]c(C)c(Cl)c(=O)c2c1,PFF0160c E182D,absorbance,> 10 µM
Cc1cc(C(C)NC(=O)c2[nH]cc(-c3c[nH]c4cc(C(F)(F)F)ccc34)c2C)no1 (stereo not shown),PFF0160c,absorbance,> 100 µM
COC(=O)C1=CNC=C(C(=O)OC)C1c1ccc(Cl)c([N+](=O)[O-])c1,PFF0160c,absorbance,0.716 µM
Cc1cc(Nc2ccc(Cl)cc2)n2ncnc2n1,PFF0160c,,1.6 µM
Cc1nc(Nc2ccc(S(F)(F)(F)(F)F)cc2)c2c(CO)noc2n1,PFF0160c,absorbance,2.8 µM
CCCOc1ccccc1-c1nc2sc3c(c2c(=O)[nH]1)CCN(C)C3,PFF0160c E182D,absorbance,0.911 µM
